Results as given in ChEMBL document CHEMBL5724801, “EUbOPEN Chemogenomics Library - Multiplex” (2024).
Several values for one entry are separate records, joined by “and”; a condition that tells them apart may be missing. Equal entries are not always repeated.

Tested on: Fibroblast
Assay: Multiplex assay against human fibroblast
Type: toxicity, cell-based
In short: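 On a CQ1 microscope at 37°C and 5% CO2, live cells were imaged after compound addition. They had been stained at seeding with Hoechst33342, BioTracker Green Microtubule Cytoskeleton Dye, MitoTracker Red and Annexin V Alexa Fluor 680. CellPathfinder machine-learning gating assigned cells to Hoechst high-intensity objects or normal cells, normal cells to healthy, pyknosed or fragmented nuclei, and pyknosed cells to mitotic or apoptotic. Tubulin, mitochondrial-mass and membrane-permeability phenotypes are per cents of healthy-nucleus cells.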

[1] = 12 h, 1 µM, compound concentration 1 uM
[2] = 12 h, 10 µM, compound concentration 10 uM
[3] = 24 h, 1 µM, compound concentration 1 uM
[4] = 24 h, 10 µM, compound concentration 10 uM
[5] = 48 h, 1 µM, compound concentration 1 uM
[6] = 48 h, 10 µM, compound concentration 10 uM

In the case of CC(C)CC(=O)Nc1cncc(-c2ccc3[nH]nc(-c4nc5c(-c6cccc(F)c6)cncc5[nH]4)c3c2)c1 [LORECIVIVINT], the “Population Fragmented Nuclei (%)” value [1] is reported as 12.2% and 10.34%, the “Population Healthy Nuclei (%)” value [1] is reported as 60.98% and 74.14% and the “Population Hoechst High Intensity Objects (%)” value [1] is reported as 0%. The “Population Membrane Permeable-Phenotype (%)” value [1] was 6% and 10.08%, the “Population Mitochondria Different-Phenotype (%)” value [1] was 10% and 9.3% and the “Population Mitotic Cells (%)” value [1] was 95.45% and 62.96%. For the same molecule, the “Population Normal (%)” value [1] was 100%, the “Population Pyknosed Nuclei (%)” value [1] was 26.83% and 15.52% and the “Population Tubulin-Different-Phenotype (%)” value [1] was 36% and 44.19%. For the same molecule, the “Total Cell Count” value [1] was 164 and 174, the “Population Apoptotic (%)” value [2] was 37.84% and 20.2% and the “Population Fragmented Nuclei (%)” value [2] was 10.38% and 7.03%. The “Population Healthy Nuclei (%)” value [2] was 64.01% and 61.34%, the “Population Hoechst High Intensity Objects (%)” value [2] was 0% and the “Population Membrane Permeable-Phenotype (%)” value [2] was 14.59% and 9.38%. For the same molecule, the “Population Mitochondria Different-Phenotype (%)” value [2] was 4.86% and 2.08%, the “Population Mitotic Cells (%)” value [2] was 62.16% and 79.8% and the “Population Normal (%)” value [2] was 100%. For the same molecule, the “Population Pyknosed Nuclei (%)” value [2] was 25.61% and 31.63%, the “Population Tubulin-Different-Phenotype (%)” value [2] was 37.84% and 36.46% and the “Total Cell Count” value [2] was 289 and 313. For the same molecule, the “Population Apoptotic (%)” value [3] was 12.9% and 25%, the “Population Fragmented Nuclei (%)” value [3] was 14.37% and 8.2% and the “Population Healthy Nuclei (%)” value [3] was 67.82% and 80.87%. For the same molecule, the “Population Hoechst High Intensity Objects (%)” value [3] was 0%, the “Population Membrane Permeable-Phenotype (%)” value [3] was 6.78% and 12.84% and the “Population Mitochondria Different-Phenotype (%)” value [3] was 5.08% and 2.7%. The “Population Mitotic Cells (%)” value [3] was 87.1% and 75%, the “Population Normal (%)” value [3] was 100% and the “Population Pyknosed Nuclei (%)” value [3] was 17.82% and 10.93%. For the same molecule, the “Population Tubulin-Different-Phenotype (%)” value [3] was 34.75% and 50.68%, the “Total Cell Count” value [3] was 174 and 183 and the “Population Apoptotic (%)” value [4] was 40% and 21.83%. The “Population Fragmented Nuclei (%)” value [4] was 10% and 5.2%, the “Population Healthy Nuclei (%)” value [4] was 49.38% and 59.65% and the “Population Hoechst High Intensity Objects (%)” value [4] was 0%. The “Population Membrane Permeable-Phenotype (%)” value [4] was 13.29% and 10.37%, the “Population Mitochondria Different-Phenotype (%)” value [4] was 2.53% and 0.41% and the “Population Mitotic Cells (%)” value [4] was 60% and 78.17%. The “Population Normal (%)” value [4] was 100%, the “Population Pyknosed Nuclei (%)” value [4] was 40.62% and 35.15% and the “Population Tubulin-Different-Phenotype (%)” value [4] was 37.97% and 34.02%. For the same molecule, the “Total Cell Count” value [4] was 320 and 404, the “Population Apoptotic (%)” value [5] was 16.67% and 32.43% and the “Population Fragmented Nuclei (%)” value [5] was 16.43% and 12.15%. The “Population Healthy Nuclei (%)” value [5] was 60.39% and 67.4%, the “Population Hoechst High Intensity Objects (%)” value [5] was 0% and the “Population Membrane Permeable-Phenotype (%)” value [5] was 8% and 13.93%. The “Population Mitochondria Different-Phenotype (%)” value [5] was 9.6% and 4.92%, the “Population Mitotic Cells (%)” value [5] was 83.33% and 67.57% and the “Population Normal (%)” value [5] was 100%. For the same molecule, the “Population Pyknosed Nuclei (%)” value [5] was 23.19% and 20.44%, the “Population Tubulin-Different-Phenotype (%)” value [5] was 32% and 47.54% and the “Total Cell Count” value [5] was 207 and 181. For the same molecule, the “Population Apoptotic (%)” value [6] was 46.41% and 43.05%, the “Population Fragmented Nuclei (%)” value [6] was 10.67% and 7.39% and the “Population Healthy Nuclei (%)” value [6] was 33.6% and 33.77%. The “Population Hoechst High Intensity Objects (%)” value [6] was 0%, the “Population Membrane Permeable-Phenotype (%)” value [6] was 8.73% and 10.16% and the “Population Mitochondria Different-Phenotype (%)” value [6] was 5.56% and 1.56%. For the same molecule, the “Population Mitotic Cells (%)” value [6] was 53.59% and 56.95%, the “Population Normal (%)” value [6] was 100% and the “Population Pyknosed Nuclei (%)” value [6] was 55.73% and 58.84%. The “Population Tubulin-Different-Phenotype (%)” value [6] was 17.46% and 26.56% and the “Total Cell Count” value [6] was 375 and 379.
